The structures appear in SMILES notation. Activity calls are given as the source filed them. The rule behind the calls is not given here. Bounds are passed on as bounds.

By IC50 is commonly meant the concentration needed to halve the response being measured. The term half-life denotes how long it takes for the measured level to halve. The low end stands for fast loss, the high end for slow loss. As a reminder, the AUC(0-t) is the area under the concentration-time curve up to a stated or last time point. Read a high AUC(0-t) as more exposure. The term bioavailability denotes dose-corrected exposure relative to a reference, in per cent. Usually Cmax stands for the peak of the concentration-time curve. The term Tmax denotes the time at which the peak concentration occurs. For orientation: Kp means tissue or fluid exposure divided by exposure in the circulation.

Series [1] deals with T1, Solute carrier organic anion transporter family member 1B1 (Homo sapiens, UniProt Q9Y6L6).
T1 sequence (Q9Y6L6 whole entry): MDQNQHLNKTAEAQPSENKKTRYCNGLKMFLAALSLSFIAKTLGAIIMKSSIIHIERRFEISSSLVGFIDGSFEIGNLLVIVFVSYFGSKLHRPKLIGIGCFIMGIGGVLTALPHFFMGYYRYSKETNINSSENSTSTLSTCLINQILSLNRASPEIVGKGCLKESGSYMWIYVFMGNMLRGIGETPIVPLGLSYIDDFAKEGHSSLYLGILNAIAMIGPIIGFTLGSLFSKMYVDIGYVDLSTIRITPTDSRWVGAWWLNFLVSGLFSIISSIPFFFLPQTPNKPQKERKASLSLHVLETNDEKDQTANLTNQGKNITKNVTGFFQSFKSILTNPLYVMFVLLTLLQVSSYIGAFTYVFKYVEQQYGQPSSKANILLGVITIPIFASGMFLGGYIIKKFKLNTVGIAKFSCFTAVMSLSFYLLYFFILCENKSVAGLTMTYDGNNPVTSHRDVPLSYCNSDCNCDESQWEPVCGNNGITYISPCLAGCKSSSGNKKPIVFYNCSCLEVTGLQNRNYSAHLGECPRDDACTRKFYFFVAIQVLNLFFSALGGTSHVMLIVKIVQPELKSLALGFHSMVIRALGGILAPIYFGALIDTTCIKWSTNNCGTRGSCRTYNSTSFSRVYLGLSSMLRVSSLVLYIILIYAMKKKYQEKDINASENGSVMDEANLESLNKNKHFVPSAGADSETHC
In words: Inhibition of human OATP1B1 assessed as reduction in intracellular probe substrate accumulation upto 100 uM by microplate scintillation counter analysis relative to control. Type of series: cell-based. A digest of the protocol:
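Cellular uptake-inhibition assays used Chinese hamster ovary, HEK293 or MDCKII cells stably expressing the respective human SLC transporter, run alongside the corresponding control cells. Inhibitor was tested at concentrations up to 100 μM.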

Series [2] deals with ATP-dependent translocase ABCB1 (Homo sapiens, UniProt P08183). As to the kind of experiment: Inhibition of P-gp in human Caco-2 cells assessed as reduction in paclitaxel efflux pre-incubated for 30 mins and measured after 120 mins by LC-MS/MS analysis. Format: cell-based. In a few lines: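 Bidirectional paclitaxel transport across Caco-2 monolayers with coadministered inhibitor. Apparent permeability was measured apical-to-basal (absorption) and basal-to-apical (efflux). IC50 was derived from these permeability data.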
Sequence of ATP-dependent translocase ABCB1 (P08183 whole entry): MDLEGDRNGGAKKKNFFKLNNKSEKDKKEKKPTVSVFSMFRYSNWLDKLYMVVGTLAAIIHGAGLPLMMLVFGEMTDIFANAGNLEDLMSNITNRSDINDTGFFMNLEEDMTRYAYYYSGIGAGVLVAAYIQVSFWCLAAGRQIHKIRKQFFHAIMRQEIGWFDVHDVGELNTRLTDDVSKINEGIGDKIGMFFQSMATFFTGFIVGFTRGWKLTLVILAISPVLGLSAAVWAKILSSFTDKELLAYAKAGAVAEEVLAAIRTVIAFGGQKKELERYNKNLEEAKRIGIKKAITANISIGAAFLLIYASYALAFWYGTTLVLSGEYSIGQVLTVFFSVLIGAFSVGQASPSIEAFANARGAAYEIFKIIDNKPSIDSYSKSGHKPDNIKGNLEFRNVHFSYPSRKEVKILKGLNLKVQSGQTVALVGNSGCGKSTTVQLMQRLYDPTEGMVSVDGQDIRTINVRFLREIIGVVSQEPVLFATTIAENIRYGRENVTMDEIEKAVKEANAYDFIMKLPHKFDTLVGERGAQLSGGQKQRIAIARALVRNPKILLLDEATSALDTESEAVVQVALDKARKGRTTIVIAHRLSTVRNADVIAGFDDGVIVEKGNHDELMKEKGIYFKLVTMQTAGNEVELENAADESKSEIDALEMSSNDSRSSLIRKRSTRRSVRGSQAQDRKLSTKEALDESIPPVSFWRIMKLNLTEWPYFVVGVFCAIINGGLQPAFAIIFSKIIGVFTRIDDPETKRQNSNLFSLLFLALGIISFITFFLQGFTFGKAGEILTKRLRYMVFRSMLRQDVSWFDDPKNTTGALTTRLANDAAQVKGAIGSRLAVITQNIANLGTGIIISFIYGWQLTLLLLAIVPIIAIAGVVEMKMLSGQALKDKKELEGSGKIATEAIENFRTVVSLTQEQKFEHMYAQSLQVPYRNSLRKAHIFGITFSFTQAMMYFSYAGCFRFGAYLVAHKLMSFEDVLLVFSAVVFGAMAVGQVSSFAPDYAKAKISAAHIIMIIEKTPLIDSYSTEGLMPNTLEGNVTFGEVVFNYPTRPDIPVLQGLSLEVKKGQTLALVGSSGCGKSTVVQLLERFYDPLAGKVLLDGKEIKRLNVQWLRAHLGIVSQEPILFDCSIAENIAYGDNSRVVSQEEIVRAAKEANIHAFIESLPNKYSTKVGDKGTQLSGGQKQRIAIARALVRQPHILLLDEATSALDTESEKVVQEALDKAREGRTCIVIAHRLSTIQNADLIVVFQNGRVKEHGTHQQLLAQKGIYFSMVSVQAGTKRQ
(In general: Passage across Caco-2 layers is used to estimate intestinal permeability.)

A short description of series [3]: Half life in Sprague-Dawley rat at 3 mg/kg, iv measured upto 48 hrs by LC-MS/MS analysis. Format: ADME, organism-based. Conditions: in vivo. A digest of the protocol:
(§1)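 Plasma pharmacokinetics in male Sprague-Dawley rats and male Beagle dogs (n = 3 per species), each given a single dose by IV at 3 mg/kg and by PO at 10 mg/kg. Cmax, Tmax, T1/2 and AUClast were derived for each route. F (%) was calculated from the PO and IV AUClast.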

The nature of series [4]: AUClast in Beagle dog at 3 mg/kg, iv measured upto 48 hrs by LC-MS/MS analysis. Type of series: ADME, organism-based, Canis lupus familiaris. The arrangement: route intravenous, dose 3 mg/kg, time <=48. The conditions noted are these: in vivo. A digest of the protocol: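 Single dose in male Sprague-Dawley rats and male Beagle dogs (n = 3 per species), given 3 mg/kg IV or 10 mg/kg PO. Plasma was sampled to derive Cmax, Tmax, T1/2 and AUClast by each route. Oral bioavailability (F) was calculated from the PO and IV AUClast.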

The nature of series [5]: Oral bioavailability in Beagle dog at 10 mg/kg measured upto 48 hrs by LC-MS/MS analysis. Type of series: ADME, organism-based, Canis lupus familiaris. Conditions: in vivo. In a few lines:
as §1

Series [6] in a line: Toxicity in Sprague-Dawley rat assessed as enlargement of mesenteric lymph nodes at >= 50 mg/kg, po and measured after 4 to 13 weeks. Conditions: in vivo, time 4-13 weeks. Type of series: organism-based, Mesenteric lymph node.
Series [7] can be described thus: Drug distribution in Beagle dog liver. Format: ADME, tissue-based, Canis lupus familiaris. The conditions noted are these: in vivo.
Series [8] is described as follows: Cmax in Beagle dog at 10 mg/kg, po measured upto 48 hrs by LC-MS/MS analysis. The conditions noted are these: in vivo.
Series [9] in a line: Tmax in Beagle dog at 10 mg/kg, po measured upto 48 hrs by LC-MS/MS analysis. Conditions: in vivo.
The nature of series [10]: Cmax in Sprague-Dawley rat at 10 mg/kg, po measured upto 48 hrs by LC-MS/MS analysis. Conditions: in vivo.
Series [11] can be described thus: Cmax in Sprague-Dawley rat at 20 mg/kg, po measured upto 24 hrs in presence of 10 mg/kg encequidar by LC-MS/MS analysis. Format: ADME, organism-based. The conditions noted are these: in vivo. The arrangement: route oral, dose 20 mg/kg, time <=24.
Series [12] is described as follows: Half life in Sprague-Dawley rat at 20 mg/kg, po measured upto 24 hrs by LC-MS/MS analysis. Conditions: in vivo.
The nature of series [13]: Oral bioavailability in Sprague-Dawley rat at 20 mg/kg measured upto 24 hrs in presence of 10 mg/kg encequidar by LC-MS/MS analysis. The conditions noted are these: in vivo. Format: ADME, organism-based.
Series [14] is described as follows: Drug distribution in Sprague-Dawley rat liver at 20 mg/kg, po measured upto 168 hrs in presence of 10 mg/kg encequidar by LC-MS/MS analysis. Type of series: ADME, organism-based. Conditions: in vivo.
A short description of series [15]: Ratio of drug concentration in BALB/c mouse kidney to plasma at 20 mg/kg, po measured upto 24 hrs in presence of 10 mg/kg encequidar by LC-MS/MS analysis. Format: ADME, organism-based.
The nature of series [16]: Drug excretion in Sprague-Dawley rat bile at 20 mg/kg, po in presence of 10 mg/kg encequidar. Conditions: in vivo. Format: ADME, organism-based.
In series [17] the test system is HT-29. In words: Antitumor activity against human HT-29 cells xenografted in athymic nude mouse assessed as induction of remission of tumor growth at 40 mg/kg, po in presence of 20 mg/kg encequidar measured until day 47. Format: functional, organism-based.
Series [18] can be described thus: Toxicity in athymic nude mouse xenografted with human MDA-MB-231 cells assessed as reduction in body weight at 20 mg/kg, po administered every other day for 4 doses in presence of 8 mg/kg encequidar and monitored for 70 to 82 days. The conditions noted are these: in vivo, time 70-82 day. Type of series: organism-based. A digest of the protocol:
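Female athymic NCr-nu mice (n = 10/group) bearing subcutaneous MDA-MB-231 xenografts were treated from day 8. […] Individual body weights were monitored for 82 days after implantation.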

The subject of series [19] is NCI-H460. In words: Antitumor activity against human NCI-H460 cells xenografted in athymic nude mouse assessed as median tumor growth delay at 24 mg/kg, iv administered every other day for 4 doses and monitored for 48 days. Type of series: functional. Conditions: time 48 day. A digest of the protocol:
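Female athymic NCr-nu mice carried subcutaneous NCI-H460 xenografts. […] Tumor weights and body weights were followed for 48 days after implantation. Read-out was median tumor growth delay.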
(A xenograft is tissue or cells of one species grown in another, often human tumour cells in immunodeficient mice.)

The nature of series [20]: Toxicity in athymic nude mouse xenografted with human NCI-H460 cells assessed as mortality at 18 to 24 mg/kg, iv administered every other day for 4 doses monitored for 48 days. Type of series: organism-based. The conditions noted are these: in vivo, 1152 h, dose 18-24 mg/kg, time 48 day. In a few lines: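 Female athymic NCr-nu mice carried subcutaneous NCI-H460 human lung tumor xenografts. Paclitaxel was given IV at 18 or 24 mg/kg every other day for four doses. Animals were followed for 48 days after tumor implantation, with individual body weights and mortality recorded alongside tumor weights.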

Regarding `COc1cc2c(cc1OC)CN(CCc1ccc(-n3nnc(-c4cc(OC)c(OC)cc4NC(=O)c4cc(=O)c5ccccc5o4)n3)cc1)CC2`, the “inhibition (INH)” value in series [1] is less than 50%. The IC50 in [2] came out at 53 nM. In series [3], this compound gave a half-life of 14.8 h. The compound further registered an AUC(0-t) at 48 h in [4] of 1920 ng·h/mL. This compound also came in with a bioavailability in [5] of 11.2%. Moreover, the Activity entry in series [6] is “Toxic”. For the same compound, in series [7], the Drug uptake result is “Active”. The Cmax in series [8] is 26.6 ng/mL; in [10], 7.1 ng/mL. Moreover, the time of peak concentration (Tmax) in series [9] worked out at 13.3 h.
Take `CC(=O)O[C@H]1C(=O)[C@@]2(C)[C@H]([C@H](OC(=O)c3ccccc3)[C@]3(O)C[C@H](OC(=O)[C@H](O)[C@@H](NC(=O)c4ccccc4)c4ccccc4)C(C)=C1C3(C)C)[C@]1(OC(C)=O)CO[C@@H]1C[C@@H]2O` [PACLITAXEL]: in series [11], the Cmax was found to be 1250 ng/mL. In series [12], this compound gave a half-life at 24 h of 8 h. Also, the bioavailability in series [13] was determined as 41.3%. Further, the Drug uptake entry in series [14] is reported as “Active”. The Kp at 24 h in series [15] is more than 1. For the same compound, the Drug excretion entry in series [16] is on record as “Metabolite_Detected”. The outcome in series [17] was Active. The Activity entry in series [18] and in series [20] was “Non-Toxic” throughout. Also, the Time in series [19] amounted to 16.3 days.

The values are drawn from ChEMBL document CHEMBL4825663 (J Med Chem, 2021).
